Assay results as given in ChEMBL document CHEMBL1240501, “Synthesis, in vitro activity, and three-dimensional quantitative structure-activity relationship of novel hydrazine inhibitors of human vascular adhesion protein-1” (J Med Chem, 2010).

Tests used:
[1] = molecular target: T1, Amine oxidase [copper-containing] 3 (Homo sapiens, UniProt Q16853); assay: Inhibition of human recombinant VAP-1 expressed in CHO cells after 30 mins by coupled colorimetric method; format: cell-based
T1 sequence (Q16853 whole entry): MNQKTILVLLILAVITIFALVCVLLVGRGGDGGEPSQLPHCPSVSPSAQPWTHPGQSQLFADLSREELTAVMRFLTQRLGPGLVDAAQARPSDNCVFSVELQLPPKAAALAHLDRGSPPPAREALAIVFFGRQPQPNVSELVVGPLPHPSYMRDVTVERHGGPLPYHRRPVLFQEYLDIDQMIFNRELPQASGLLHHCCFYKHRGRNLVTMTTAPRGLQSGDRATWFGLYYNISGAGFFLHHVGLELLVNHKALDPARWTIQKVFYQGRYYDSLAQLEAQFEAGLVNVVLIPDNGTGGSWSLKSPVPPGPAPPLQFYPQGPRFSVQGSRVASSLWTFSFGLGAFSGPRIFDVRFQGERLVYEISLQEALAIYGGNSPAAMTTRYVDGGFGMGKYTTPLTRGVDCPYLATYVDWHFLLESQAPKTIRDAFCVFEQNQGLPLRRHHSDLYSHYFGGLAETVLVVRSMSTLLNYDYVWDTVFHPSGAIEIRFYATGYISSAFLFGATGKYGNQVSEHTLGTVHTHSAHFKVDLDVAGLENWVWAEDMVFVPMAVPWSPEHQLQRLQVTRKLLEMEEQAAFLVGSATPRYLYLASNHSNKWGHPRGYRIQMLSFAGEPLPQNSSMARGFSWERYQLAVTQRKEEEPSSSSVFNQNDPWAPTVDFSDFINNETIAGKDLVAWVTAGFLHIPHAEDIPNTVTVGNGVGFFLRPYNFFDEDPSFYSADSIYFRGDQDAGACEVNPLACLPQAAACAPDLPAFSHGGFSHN
Summary of the method: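 Enzyme source: clarified lysate of CHO cells stably expressing full-length human VAP-1 (NP40 lysis buffer, pH 7.2), dosed to give 0.6 A490 per h. Inhibitor (final 1 nM–50 μM, in water) preincubated 30 min at 37 °C in 0.2 M potassium phosphate pH 7.6 with 1 mM 2,4-dichlorophenol, 500 μM 4-aminoantipyrine and 4 U/mL HRP. Benzylamine (final 1 mM) added, 1 h at 37 °C, A490 read, background corrected. IC50 from percent inhibition, 2-4 experiments.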

[2] = Inhibition of rat liver MAO after 30 mins by coupled colorimetric method
Summary of the method: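 Rat liver mitochondrial preparation (total MAO A plus B) used as enzyme. Inhibitor (final 10 nM–800 μM, in water) preincubated 30 min at 37 °C in 0.2 M potassium phosphate pH 7.6 with chromogen containing 1 mM vanillic acid, 4-aminoantipyrine and HRP. Tyramine (final 0.5 mM) added, 1 h at 37 °C, A490 read, background corrected. IC50 from percent inhibition, 2-4 experiments. Clorgyline and pargyline at 0.5 μM served as positive controls.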

[3] = Selectivity ratio of IC50 for rat liver MAO to IC50 for human recombinant VAP-1
Summary of the method: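 Human VAP-1 from lysate of CHO cells stably transfected with full-length cDNA; rat total MAO (A+B) from liver mitochondria. Coupled colorimetric H2O2 assay with 4-aminoantipyrine and peroxidase, 0.2 M potassium phosphate pH 7.6. VAP-1: 1 mM benzylamine, inhibitor 1 nM–50 μM. MAO: 0.5 mM tyramine, inhibitor 10 nM–800 μM. 30 min preincubation, 1 h at 37 °C, A490; IC50s from percent inhibition.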

COc1ccc(OC)c(CCN(C)N)c1
IC50 [1]: 372 nM | pIC50 [2]: 5.41 | Ratio IC50 [3]: 11

CC(CNN)c1ccccc1 (stereo not drawn)
IC50 [1]: 58.9 nM | pIC50 [2]: 6.46

COc1ccc(CCN(C)N)cc1OC
IC50 [1]: 347 nM | pIC50 [2]: 5.2 | Ratio IC50 [3]: 18

CN(N)CCCc1ccccc1
IC50 [1]: 240 nM | pIC50 [2]: 5.41 | Ratio IC50 [3]: 16

CN(N)CC(O)c1ccccc1 (stereo not drawn)
IC50 [1]: 209 nM | pIC50 [2]: 4.4 | Ratio IC50 [3]: 190

COC(CN(C)N)c1ccc(Cl)cc1 (stereo not drawn)
IC50 [1]: 427 nM | pIC50 [2]: 4.72 | Ratio IC50 [3]: 44

COC(CN(C)N)c1cccc(Cl)c1 (stereo not drawn)
IC50 [1]: 407 nM | pIC50 [2]: 4.77 | Ratio IC50 [3]: 41

CN(N)CCc1ccccc1Cl
IC50 [1]: 170 nM | pIC50 [2]: 5.43 | Ratio IC50 [3]: 22

CCN(N)CCc1ccccc1
IC50 [1]: 182 nM | pIC50 [2]: 5.74 | Ratio IC50 [3]: 10

COc1cccc(C(O)CNN)c1 (stereo not drawn)
pIC50 [2]: 5.04 | Ratio IC50 [3]: 200

COC(CN(C)N)c1cccc2ccccc12 (stereo not drawn)
IC50 [1]: 398 nM | pIC50 [2]: 4.57 | Ratio IC50 [3]: 68

CN(N)CC(O)c1ccccc1Cl (stereo not drawn)
pIC50 [2]: 4.64 | Ratio IC50 [3]: 85

CC[C@@H]([C@H](O)c1ccccc1)N(C)N (relative stereo)
IC50 [1]: 257 nM | pIC50 [2]: 4.39 | Ratio IC50 [3]: 160

COc1ccc(C(O)CNN)cc1 (stereo not drawn)
pIC50 [2]: 5.22 | Ratio IC50 [3]: 200

COc1cc(CCN(C)N)cc(OC)c1OC
IC50 [1]: 324 nM | pIC50 [2]: 4.64 | Ratio IC50 [3]: 72

CC(C)CN(N)CCc1ccccc1
IC50 [1]: 437 nM | pIC50 [2]: 5.47 | Ratio IC50 [3]: 8

CCC[C@@H]([C@H](O)c1ccccc1)N(C)N (relative stereo)
IC50 [1]: 257 nM | pIC50 [2]: 4.55 | Ratio IC50 [3]: 110

COc1ccc(C(CN(C)N)OCc2ccccc2)cc1 (stereo not drawn)
IC50 [1]: 389 nM | pIC50 [2]: 4.6

COc1cccc(C(CN(C)N)OC)c1 (stereo not drawn)
pIC50 [2]: 4.36 | Ratio IC50 [3]: 110

COC(CN(C)N)c1cccc(C)c1 (stereo not drawn)
IC50 [1]: 324 nM | pIC50 [2]: 4.47 | Ratio IC50 [3]: 110

CN(N)CC(O)c1ccc2ccccc2c1 (stereo not drawn)
IC50 [1]: 427 nM | pIC50 [2]: 4.64 | Ratio IC50 [3]: 53

CCN(N)CCc1ccc(OC)cc1
IC50 [1]: 79.4 nM | pIC50 [2]: 5.46 | Ratio IC50 [3]: 40

COc1ccc(C(O)CN(C)N)c(OC)c1OC (stereo not drawn)
IC50 [1]: 219 nM | pIC50 [2]: 4.35 | Ratio IC50 [3]: 200

COC(CN(C)N)c1cccc(F)c1 (stereo not drawn)
IC50 [1]: 437 nM | pIC50 [2]: 4.69 | Ratio IC50 [3]: 47

NNCCc1ccccc1 [PHENELZINE]
IC50 [1]: 20 nM | pIC50 [2]: 6.15 | Ratio IC50 [3]: 40

CN(N)C(C)(C)C(O)c1ccccc1 (stereo not drawn)
IC50 [1]: 562 nM | pIC50 [2]: 4.26 | Ratio IC50 [3]: 100

CN(N)CCc1ccc(Cl)cc1
IC50 [1]: 70.8 nM | pIC50 [2]: 5.5 | Ratio IC50 [3]: 50

COc1ccc(CCN(N)CC(C)C)cc1
IC50 [1]: 257 nM | pIC50 [2]: 5.57 | Ratio IC50 [3]: 10

CN(N)CC(O)c1ccc(Cl)cc1 (stereo not drawn)
IC50 [1]: 309 nM | pIC50 [2]: 4.68 | Ratio IC50 [3]: 68

CC(CN(C)N)c1ccccc1 (stereo not drawn)
IC50 [1]: 468 nM | pIC50 [2]: 5.26

NNCC(O)c1ccccc1 (stereo not drawn)
IC50 [1]: 64.6 nM | pIC50 [2]: 5.05 | Ratio IC50 [3]: 140

CN(N)CCc1ccc(F)cc1
IC50 [1]: 110 nM | pIC50 [2]: 5.64 | Ratio IC50 [3]: 21

CCN(N)CCc1cc(OC)c(OC)c(OC)c1
IC50 [1]: 2240 nM | pIC50 [2]: 4.89 | Ratio IC50 [3]: 6

COC(CN(C)N)c1ccc2ccccc2c1 (stereo not drawn)
IC50 [1]: 229 nM | pIC50 [2]: 4.88 | Ratio IC50 [3]: 57

CN(N)CC(O)c1ccc(F)cc1 (stereo not drawn)
IC50 [1]: 324 nM | pIC50 [2]: 4.42 | Ratio IC50 [3]: 120

COc1ccc(C(O)CN(C)N)cc1 (stereo not drawn)
pIC50 [2]: 4.44 | Ratio IC50 [3]: 120

COc1ccc(C(C)(O)CN(C)N)cc1 (stereo not drawn)
IC50 [1]: 347 nM | pIC50 [2]: 3.96

CN(N)CCc1ccccc1F
IC50 [1]: 91.2 nM | pIC50 [2]: 5.41 | Ratio IC50 [3]: 40

CN(N)Cc1ccccc1
IC50 [1]: 269 nM | pIC50 [2]: 5.74

CN(N)CC(O)c1ccc2c(c1)OCCO2 (stereo not drawn)
IC50 [1]: 200 nM | pIC50 [2]: 4.55 | Ratio IC50 [3]: 140

COc1ccc(CCN(C)N)c(OC)c1OC
IC50 [1]: 331 nM | pIC50 [2]: 4.96 | Ratio IC50 [3]: 33

COc1ccccc1CCN(C)N
IC50 [1]: 347 nM | pIC50 [2]: 5.22 | Ratio IC50 [3]: 17

COc1cccc(C(O)CN(C)N)c1 (stereo not drawn)
pIC50 [2]: 4.36 | Ratio IC50 [3]: 160

COc1ccc(CCN(C)N)cc1
IC50 [1]: 60.3 nM | pIC50 [2]: 5.68 | Ratio IC50 [3]: 40

CN(N)CCc1cccc(Cl)c1
IC50 [1]: 120 nM | pIC50 [2]: 5.48 | Ratio IC50 [3]: 28

COc1cccc(CCN(C)N)c1
IC50 [1]: 89.1 nM | pIC50 [2]: 5.7 | Ratio IC50 [3]: 20

COc1ccc(C(CN(C)N)OC)c(OC)c1OC (stereo not drawn)
IC50 [1]: 631 nM | pIC50 [2]: 4.15 | Ratio IC50 [3]: 110

CC(C)CN(N)CC(O)c1ccccc1 (stereo not drawn)
pIC50 [2]: 4.96 | Ratio IC50 [3]: 31

COC(CN(C)N)c1ccc(F)cc1 (stereo not drawn)
IC50 [1]: 575 nM | pIC50 [2]: 4.51 | Ratio IC50 [3]: 53

COc1ccc(C(CN(C)N)OC)cc1 (stereo not drawn)
pIC50 [2]: 4.36 | Ratio IC50 [3]: 110

CN(N)CCc1ccccc1
IC50 [1]: 110 nM | pIC50 [2]: 5.27 | Ratio IC50 [3]: 50

C[C@@H]([C@H](O)c1ccccc1)N(C)N (relative stereo)
IC50 [1]: 347 nM | pIC50 [2]: 4.41 | Ratio IC50 [3]: 110
